The results in this text go back to ChEMBL document CHEMBL1142997 (J Med Chem, 2007).

Each structure is given as a SMILES string.

The target of test [1] is T1, Hydroxycarboxylic acid receptor 3 (Homo sapiens, UniProt P49019). The experiment in a line: Activity at GPR109b in CHO cells assessed as inhibition of forskolin-induced cAMP generation. The test is classed as functional, cell-based. The method, boiled down:
(§1)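 Whole-cell adenylyl cyclase FlashPlate cAMP assay on a stable receptor clone (positive clones picked by anti-HA immunostaining). Each well held 50 000 cells, stimulated with 5 µM forskolin. Normalisation: forskolin-stimulated cAMP set at 100%, cAMP from cells without forskolin at 200%. Potency reported as EC50 with number of determinations (n).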

Test [2] concerns the target T1, Hydroxycarboxylic acid receptor 3. Kind of test: Activity at GPR109b in CHO cells assessed as inhibition of forskolin-induced cAMP generation upto 100 uM. Also noted: scale not given: the % may be the effect or the level left. In kind it is functional, cell-based. The method, boiled down:
as §1

The next test is filed under the species Homo sapiens. The experiment in a line: Selectivity for GPR109a over GPR109b. The test is classed as functional. The method in brief:
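Whole-cell cAMP (adenylyl cyclase activation) FlashPlate assay on stable clones expressing GPR109a or GPR109b; clones picked by anti-HA immunostaining. Each clone was optimized separately, using 50 000 cells per well and 5 µM forskolin stimulation. Forskolin-stimulated cAMP was set as 100% and unstimulated cAMP as 200%. Agonist EC50 was measured at each receptor.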

T1 sequence (P49019 whole entry): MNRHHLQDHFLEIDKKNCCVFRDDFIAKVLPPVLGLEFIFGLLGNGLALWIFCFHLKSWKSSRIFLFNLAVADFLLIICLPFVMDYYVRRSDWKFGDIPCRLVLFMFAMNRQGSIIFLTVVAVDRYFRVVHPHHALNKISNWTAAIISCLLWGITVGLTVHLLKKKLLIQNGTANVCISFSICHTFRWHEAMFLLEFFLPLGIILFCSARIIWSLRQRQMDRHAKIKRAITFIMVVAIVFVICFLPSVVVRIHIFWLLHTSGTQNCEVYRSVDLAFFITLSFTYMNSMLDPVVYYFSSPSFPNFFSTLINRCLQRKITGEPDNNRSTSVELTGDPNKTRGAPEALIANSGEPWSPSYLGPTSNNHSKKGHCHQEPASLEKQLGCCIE

In the case of `CC1(c2csc(Br)c2)OC(C(=O)O)=CC1=O` (stereo in doubt; (+)-5ai), the EC50 in test [1] is 0.37 µM (agonist). With `CC1(c2ccncc2)OC(C(=O)O)=CC1=O` (stereo not given), in test [2], the Activity is less than 50%. Take `CC1(c2csc(Cl)c2)OC(C(=O)O)=CC1=O` (single isomer, unassigned; (+)): the half-maximal effective concentration (EC50) in test [1] was 0.69 µM (agonist). Consider `CC1(c2ccccc2)OC(C(=O)O)=CC1=O` (single isomer, unassigned; (-)), for which the Activity in test [2] was less than 50%.

On to `Cc1cccc(C2(C)OC(C(=O)O)=CC2=O)c1` (stereo not given), for which the Activity in test [2] was less than 50%. As for `CC1(c2ccccc2)OC(C(=O)O)=CC1=O` (stereo in doubt; 5a), the Selectivity ratio in the test listed under Homo sapiens was found to be 3.

As for `Cc1cc(C2(C)OC(C(=O)O)=CC2=O)cs1` (stereo in doubt; 5aj), in test [1], the EC50 is 0.18 µM (agonist). The same measure, in the same setting: the figure for `CC1(c2cccc(Br)c2)OC(C(=O)O)=CC1=O` (single isomer, unassigned; (+)) is 14 µM (agonist). Consider `CC1(c2cc(Br)cs2)OC(C(=O)O)=CC1=O` (stereo not given), for which the 50% effective concentration (EC50) in test [1] was 4.1 µM (agonist). Turning to `CC1(c2ccc(F)cc2)OC(C(=O)O)=CC1=O` (stereo not given), the 50% effective concentration (EC50) in test [1] is on record as 9.9 µM (agonist).

Regarding `Cc1ccc(C2(C)OC(C(=O)O)=CC2=O)s1` (stereo not given), the EC50 in test [1] is 0.27 µM (agonist).

Turning to `CC1(c2cccc(Br)c2)OC(C(=O)O)=CC1=O` (stereo in doubt; 5u), the EC50 in test [1] is recorded as 4.9 µM (agonist). Still for that read-out and setting: then `CC1(c2csc(Br)c2)OC(C(=O)O)=CC1=O` (stereo in doubt; 5ai), with 1.5 µM (agonist); and `CC1(c2cccc(C(F)(F)F)c2)OC(C(=O)O)=CC1=O` (stereo not given), with 12.6 µM (agonist); and `CC1(c2cc(F)cc(F)c2)OC(C(=O)O)=CC1=O` (stereo not given), with 33 µM (agonist). As to `Cc1csc(C2(C)OC(C(=O)O)=CC2=O)c1` (stereo not given), the EC50 in test [1] was 1.8 µM (agonist). Turning to `O=C(O)C1=CC(=O)C2(CCc3ccccc32)O1` (stereo not given), the Activity in test [2] was less than 50%. For `CCc1cccc(C2(C)OC(C(=O)O)=CC2=O)c1` (stereo not given), the EC50 in test [1] was 6.2 µM (agonist). Consider `CC1(c2c(F)cccc2F)OC(C(=O)O)=CC1=O` (stereo not given), for which, in test [1], the EC50 is listed as 36 µM (agonist). Consider `CC1(c2ccco2)OC(C(=O)O)=CC1=O` (stereo not given), for which the Activity in test [2] was less than 50%. On to `CC1(c2ccccc2)OC(C(=O)O)=CC1=O` (stereo in doubt; (+)-5a) [ACIFRAN], for which the EC50 in test [1] is listed as 3 µM (agonist). Same read-out and setting: the figure for `CCC1(c2ccccc2)OC(C(=O)O)=CC1=O` (stereo not given) is 4.8 µM (agonist); for `CC1(c2csc(Cl)c2)OC(C(=O)O)=CC1=O` (stereo in doubt; (-)-5ah) it is 16 µM (agonist); for `Cc1sc(C2(C)OC(C(=O)O)=CC2=O)cc1Br` (stereo not given) it is 10.4 µM (agonist). Turning to `CC1(c2cccc(Cl)c2)OC(C(=O)O)=CC1=O` (stereo not given), the EC50 in test [1] is 22 µM (agonist). Take `CC1(c2cc(Cl)ccc2Cl)OC(C(=O)O)=CC1=O` (stereo not given): the Activity in test [2] was less than 50%. Turning to `CC1(c2ccc(Cl)s2)OC(C(=O)O)=CC1=O` (stereo not given), the concentration giving a half-maximal response (EC50) in test [1] is given as 3.7 µM (agonist). On to `CC1(c2cccc(I)c2)OC(C(=O)O)=CC1=O` (stereo not given), for which, in test [1], the concentration for a half-maximal effect (EC50) is recorded as 5.1 µM (agonist). On the same count and under the same terms, the figure for `CC1(C2=CCCC2)OC(C(=O)O)=CC1=O` (stereo not given) is 5.1 µM (agonist). Still for that read-out and setting: the figure for `CC1(c2csc(Cl)c2)OC(C(=O)O)=CC1=O` (stereo in doubt; 5ah) is 1.7 µM (agonist); for `CC1(c2ccccc2)OC(C(=O)O)=CC1=O` (stereo in doubt; 5a) [ACIFRAN] it is 4.2 µM (agonist). Take `CC1(c2ccsc2)OC(C(=O)O)=CC1=O` (stereo not given): in test [1], the EC50 is 4.2 µM (agonist).

For `O=C(O)c1cccnc1`, the Activity in test [2] was less than 50%. Same read-out and setting: the figure for `COc1cccc(C2(C)OC(C(=O)O)=CC2=O)c1` (stereo not given) is less than 50%. `Cc1cc(C2(C)OC(C(=O)O)=CC2=O)cs1` (single isomer, unassigned; (+)): the EC50 in test [1] was 0.18 µM (agonist).

Turning to `Cc1cc(C2(C)OC(C(=O)O)=CC2=O)cs1` (stereo in doubt; (-)-5aj), the concentration for a half-maximal effect (EC50) in test [1] is recorded as 5 µM (agonist). For the molecule `Cc1cnc(C(=O)O)c[n+]1[O-]`, in test [2], the Activity is less than 50%. For the molecule `CC1(c2ccc(F)c(F)c2)OC(C(=O)O)=CC1=O` (stereo not given), in test [1], the EC50 is 19 µM (agonist). As to `CC1(c2cccnc2)OC(C(=O)O)=CC1=O` (stereo not given), in test [2], the Activity was less than 50%. `CC1(c2ccc(F)cc2F)OC(C(=O)O)=CC1=O` (stereo not given): the EC50 in test [1] is on record as 24 µM (agonist).
